According to ChEMBL document CHEMBL4402563, “Preclinical Optimization of gp120 Entry Antagonists as anti-HIV-1 Agents with Improved Cytotoxicity and ADME Properties through Rational Design, Synthesis, and Antiviral Evaluation” (J Med Chem, 2020):
≈ marks a conversion by molar mass, not a printed value.

What was measured:
[1] = Cytotoxicity against dog Cf2Th-CCR5 cells infected with CD4-dependent pseudovirus HIV1 ADA incubated for 48 hrs by MTS assay
[2] = system: Human immunodeficiency virus 1; test: Antiviral activity against HIV1 HXB2 infected in human TZM-bl cells preincubated for 30 min followed by viral infection and measured after 3 days by luciferase based assay; type: functional, organism-based; details: Human immunodeficiency virus 1, M:B_HXB2R
Summary of the method: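 Single-cycle pseudovirus carrying HXB2 Env (CXCR4-tropic), made in HEK293T by co-transfecting an Env-deleted backbone (pSG3Δenv or pNL4-3.Luc.R-E-) with an Env plasmid. TZM-bl cells were seeded at 1 × 10^4/well and grown overnight. Virus was pretreated with graded compound concentrations, then added. Cells were washed and lysed, and IC50 was taken from percent inhibition.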

[3] = system: Human immunodeficiency virus 1; test: Antiviral activity against HIV1-3B infected in human H9 cells assessed as inhibition in cell to cell HIV1 transmission to human TZM-bl acceptor cells incubated for 24 hrs by luciferase based assay; type: functional, organism-based; details: Human immunodeficiency virus 1, 3B
[4] = system: Human immunodeficiency virus 1; test: Antiviral activity against HIV1-ADA infected in human MOLT4 cells assessed as inhibition in cell to cell HIV1 transmission to human TZM-bl acceptor cells incubated for 24 hrs by luciferase based assay; type: functional, organism-based; details: Human immunodeficiency virus 1, 24 h
TZM = test: Cytotoxicity against human TZM-bl cells incubated for 3 days by MTS assay; type: cell-based; details: 72 h
[5] = Solubility of compound in pH 7.4 PBS buffer at 1 mg incubated for overnight by LC-MS/MS analysis; type: physicochemical; details: in vitro
Summary of the method: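 Aqueous solubility was measured in phosphate buffer at pH 7.4 and reported in mg/mL.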

[6] = Apparent permeability from apical to basolateral side in human Caco2 cells at 5 uM measured for 120 mins by LC-MS/MS analysis; type: ADME, cell-based; details: caco-2, 2 h
[7] = Apparent permeability from basolateral side to apical side in human Caco2 cells at 5 uM measured for 120 mins by LC-MS/MS analysis; type: ADME, cell-based; details: caco-2, 2 h
[8] = Apparent permeability from apical to basolateral side in human Caco2 cells at 5 uM preincubated with vals-podar for 30 mins and measured for 120 mins by LC-MS/MS analysis; type: ADME, cell-based; details: Caco-2, with valspodar (printed as vals-podar; concentration not stated)
Summary of the method: (§1)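 Bidirectional Caco-2 transport run with the P-gp inhibitor valspodar at 1 μM. Papp is given as ×10−6 cm/sec for each direction, and the efflux ratio is taken from B-to-A over A-to-B.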

[9] = Apparent permeability from basolateral side to apical side in human Caco2 cells at 5 uM preincubated with vals-podar for 30 mins and measured for 120 mins by LC-MS/MS analysis; type: ADME, cell-based; details: Caco-2, with valspodar (printed as vals-podar; concentration not stated)
Summary of the method: as §1

[10] = Metabolic stability in human liver microsomes assessed as parent compound remaining at 3 uM preincubated for 3 mins followed by NADPH addition and measured up to 120 mins by LC-MS/MS analysis; type: ADME, Microsome; details: read-out: Stability
[11] = Intrinsic clearance in human liver microsomes at 3 uM preincubated for 3 mins followed by NADPH addition and measured up to 120 mins by LC-MS/MS analysis; type: ADME, Microsome; details: 2 h
[12] = Half life in human liver microsomes at 3 uM preincubated for 3 mins followed by NADPH addition and measured up to 120 mins by LC-MS/MS analysis; type: ADME, Microsome; details: 2 h
[13] = Protein binding in human plasma at 5 uM measured for 4 hrs by LC-MS/MS analysis; type: ADME, cell-free
Cytochrome P450 1A2 = biological target: T1, Cytochrome P450 1A2 (Homo sapiens, UniProt P05177); test: Inhibition of CYP1A2 in human liver microsomes using phenacetin as substrate preincubated for 5 mins followed by NADPH addition and measured for 10 to 30 mins by LC-MS/MS analysis; type: ADME
T1 sequence (P05177 whole entry): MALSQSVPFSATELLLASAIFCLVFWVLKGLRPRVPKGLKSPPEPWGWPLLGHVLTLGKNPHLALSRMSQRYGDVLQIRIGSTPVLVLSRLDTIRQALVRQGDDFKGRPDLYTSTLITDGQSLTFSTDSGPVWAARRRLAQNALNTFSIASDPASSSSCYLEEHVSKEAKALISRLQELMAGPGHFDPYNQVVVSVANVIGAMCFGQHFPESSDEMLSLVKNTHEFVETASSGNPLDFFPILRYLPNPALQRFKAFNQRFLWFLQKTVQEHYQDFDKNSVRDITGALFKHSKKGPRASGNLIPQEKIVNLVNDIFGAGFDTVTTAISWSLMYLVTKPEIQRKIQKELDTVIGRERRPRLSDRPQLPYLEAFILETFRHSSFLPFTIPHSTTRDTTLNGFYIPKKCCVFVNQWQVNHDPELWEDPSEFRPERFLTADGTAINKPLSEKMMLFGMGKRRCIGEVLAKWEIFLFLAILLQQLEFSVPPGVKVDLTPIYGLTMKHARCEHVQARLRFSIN
Summary of the method: (§2)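 Inhibition was screened in a panel of eight CYP450 isoforms, with test concentrations escalated up to 100 μM.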

Cytochrome P450 2B6 = biological target: T2, Cytochrome P450 2B6 (Homo sapiens, UniProt P20813); test: Inhibition of CYP2B6 in human liver microsomes using bupropion as substrate preincubated for 5 mins followed by NADPH addition and measured for 10 to 30 mins by LC-MS/MS analysis; type: ADME
T2 sequence (P20813 whole entry): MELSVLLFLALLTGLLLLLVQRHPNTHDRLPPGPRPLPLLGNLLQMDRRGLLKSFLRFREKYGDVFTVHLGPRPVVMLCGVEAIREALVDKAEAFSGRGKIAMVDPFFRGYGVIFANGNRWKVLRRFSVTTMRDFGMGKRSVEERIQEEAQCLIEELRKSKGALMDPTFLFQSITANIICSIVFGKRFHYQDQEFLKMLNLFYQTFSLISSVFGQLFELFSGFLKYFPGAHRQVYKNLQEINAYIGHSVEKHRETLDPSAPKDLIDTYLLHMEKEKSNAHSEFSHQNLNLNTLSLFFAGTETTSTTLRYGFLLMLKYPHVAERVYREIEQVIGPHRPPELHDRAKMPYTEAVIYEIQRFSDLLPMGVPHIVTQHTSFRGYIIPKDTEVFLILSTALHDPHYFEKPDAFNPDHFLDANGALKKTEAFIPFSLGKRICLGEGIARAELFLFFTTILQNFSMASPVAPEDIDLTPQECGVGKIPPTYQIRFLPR
Summary of the method: as §2

Cytochrome P450 2C8 = biological target: T3, Cytochrome P450 2C8 (Homo sapiens, UniProt P10632); test: Inhibition of CYP2C8 in human liver microsomes using amodiaquine as substrate preincubated for 5 mins followed by NADPH addition and measured for 10 to 30 mins by LC-MS/MS analysis; type: ADME
T3 sequence (P10632 whole entry): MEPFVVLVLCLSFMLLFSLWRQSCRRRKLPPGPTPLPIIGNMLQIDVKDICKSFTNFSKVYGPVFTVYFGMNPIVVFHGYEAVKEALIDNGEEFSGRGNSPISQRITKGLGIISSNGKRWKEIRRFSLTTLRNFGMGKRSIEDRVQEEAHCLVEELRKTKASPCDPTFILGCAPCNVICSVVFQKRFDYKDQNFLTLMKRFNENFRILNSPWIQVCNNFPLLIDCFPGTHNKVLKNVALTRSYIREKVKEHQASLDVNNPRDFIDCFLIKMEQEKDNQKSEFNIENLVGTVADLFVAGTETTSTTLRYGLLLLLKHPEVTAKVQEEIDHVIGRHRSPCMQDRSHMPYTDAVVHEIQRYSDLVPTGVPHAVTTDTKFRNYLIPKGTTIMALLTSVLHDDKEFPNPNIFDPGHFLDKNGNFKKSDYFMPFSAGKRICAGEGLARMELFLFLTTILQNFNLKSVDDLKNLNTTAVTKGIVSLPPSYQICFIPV
Summary of the method: as §2

Cytochrome P450 2C9 = Cytochrome P450 2C9 (Homo sapiens, UniProt P11712); test: Inhibition of CYP2C9 in human liver microsomes using diclofenac as substrate preincubated for 5 mins followed by NADPH addition and measured for 10 to 30 mins by LC-MS/MS analysis; type: ADME
Sequence of Cytochrome P450 2C9 (P11712 whole entry): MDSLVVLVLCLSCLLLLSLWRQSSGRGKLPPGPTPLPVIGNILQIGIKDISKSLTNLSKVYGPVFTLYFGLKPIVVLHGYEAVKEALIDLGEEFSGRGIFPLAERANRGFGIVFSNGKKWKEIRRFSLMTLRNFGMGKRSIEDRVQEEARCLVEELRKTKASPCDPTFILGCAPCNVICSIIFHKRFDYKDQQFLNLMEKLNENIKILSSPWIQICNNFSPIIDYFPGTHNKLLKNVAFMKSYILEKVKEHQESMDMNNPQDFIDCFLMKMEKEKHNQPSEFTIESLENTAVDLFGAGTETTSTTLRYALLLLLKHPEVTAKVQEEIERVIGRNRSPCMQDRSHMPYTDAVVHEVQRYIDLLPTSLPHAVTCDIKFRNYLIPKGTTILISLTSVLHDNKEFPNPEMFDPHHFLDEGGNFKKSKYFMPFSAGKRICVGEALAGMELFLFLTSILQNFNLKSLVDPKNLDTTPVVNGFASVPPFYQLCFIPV
Summary of the method: as §2

Cytochrome P450 2C19 = Cytochrome P450 2C19 (Homo sapiens, UniProt P33261); test: Inhibition of CYP2C19 in human liver microsomes using S-mephenytoin as substrate preincubated for 5 mins followed by NADPH addition and measured for 10 to 30 mins by LC-MS/MS analysis; type: ADME
Sequence of Cytochrome P450 2C19 (P33261 whole entry): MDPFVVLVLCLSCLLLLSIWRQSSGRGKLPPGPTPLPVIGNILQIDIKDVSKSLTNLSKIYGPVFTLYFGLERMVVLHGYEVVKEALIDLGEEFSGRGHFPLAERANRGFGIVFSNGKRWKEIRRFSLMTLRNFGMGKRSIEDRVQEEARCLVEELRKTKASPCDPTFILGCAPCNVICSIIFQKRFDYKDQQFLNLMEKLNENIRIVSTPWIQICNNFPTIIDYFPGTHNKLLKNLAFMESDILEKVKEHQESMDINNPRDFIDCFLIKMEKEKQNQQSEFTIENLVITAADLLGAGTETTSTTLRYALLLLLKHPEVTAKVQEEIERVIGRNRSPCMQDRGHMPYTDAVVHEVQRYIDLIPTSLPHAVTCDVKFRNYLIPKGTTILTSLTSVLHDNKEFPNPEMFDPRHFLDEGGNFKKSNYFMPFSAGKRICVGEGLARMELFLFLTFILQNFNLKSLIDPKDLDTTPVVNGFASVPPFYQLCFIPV
Summary of the method: as §2

Cytochrome P450 2D6 = Cytochrome P450 2D6 (Homo sapiens, UniProt P10635); test: Inhibition of CYP2D6 in human liver microsomes using bufuralol as substrate preincubated for 5 mins followed by NADPH addition and measured for 10 to 30 mins by LC-MS/MS analysis; type: ADME
Sequence of Cytochrome P450 2D6 (P10635 whole entry): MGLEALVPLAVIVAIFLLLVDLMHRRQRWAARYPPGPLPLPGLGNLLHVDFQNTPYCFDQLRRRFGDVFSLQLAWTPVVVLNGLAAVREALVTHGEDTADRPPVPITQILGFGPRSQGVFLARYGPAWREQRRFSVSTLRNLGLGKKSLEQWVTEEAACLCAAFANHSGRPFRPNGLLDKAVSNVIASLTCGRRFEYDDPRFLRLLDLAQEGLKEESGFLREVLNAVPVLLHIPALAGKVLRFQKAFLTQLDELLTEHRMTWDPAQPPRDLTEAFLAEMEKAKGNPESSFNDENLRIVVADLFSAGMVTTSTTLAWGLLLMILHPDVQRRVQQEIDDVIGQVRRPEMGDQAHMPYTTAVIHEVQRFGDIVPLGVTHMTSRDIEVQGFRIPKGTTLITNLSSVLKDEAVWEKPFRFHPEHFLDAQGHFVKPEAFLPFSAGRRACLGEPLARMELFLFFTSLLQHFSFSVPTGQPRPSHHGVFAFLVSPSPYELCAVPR
Summary of the method: as §2

CYP3A [14] = biological target: T4, CYP3A (Homo sapiens, UniProt P08684+P20815+P24462+Q9HB55); test: Inhibition of CYP3A in human liver microsomes using testosterone as substrate preincubated for 5 mins followed by NADPH addition and measured for 10 to 30 mins by LC-MS/MS analysis; type: ADME; details: probe testosterone
Summary of the method: as §2

CYP3A [15] = biological target: T4, CYP3A; test: Inhibition of CYP3A in human liver microsomes using midazolam as substrate preincubated for 5 mins followed by NADPH addition and measured for 10 to 30 mins by LC-MS/MS analysis; type: ADME; details: probe midazolam
Summary of the method: as §2

[16] = system: Human immunodeficiency virus 1; test: microbe, parasite or virus in culture; details: Human immunodeficiency virus 1, subtypeA
[17] = system: Human immunodeficiency virus 1; test: microbe, parasite or virus in culture; details: Human immunodeficiency virus 1, subtypeA; remark: listed apart in the source

Row | SMILES | IC50 [2] [µM] | CC50 (TZM) [µM] | also measured
1 | CC1(C)CC(NC(=O)C(=O)Nc2ccc(Cl)cc2)CC(C)(C)N1 |  |  | Activity [1]: Non-Toxic
2 | COc1cnc(-n2cnc(C)n2)c2[nH]cc(C(=O)C(=O)N3CCN(C(=O)c4ccccc4)CC3)c12 | < 0.001 |  | IC50 [3]: 0.02 µM; IC50 [4]: 0.2 µM
3 | Cc1cc(-c2ccc(C(F)(F)F)cn2)[nH]c1C(=O)N[C@@H](CN)c1ncc(CO)s1 |  | 109 | solubility [5]: 0.734 mg/mL (≈ 1730 µM); Papp [6]: 65.1 nm/s; Papp [7]: 203 nm/s; Papp A→B at 2 h, 5 µM [8]: 140 nm/s; Papp B→A at 2 h, 5 µM [9]: 105 nm/s; remaining at 2 h, 3 µM [10]: 93.5%; CLH [11]: < 11.6 µL/min/mg; t1/2 [12]: > 2 h; PPB [13]: 99.2%; IC50 (Cytochrome P450 1A2): 70.1 µM; IC50 (Cytochrome P450 2B6): 85.4 µM; IC50 (Cytochrome P450 2C8): > 100 µM; IC50 (Cytochrome P450 2C9): > 100 µM; IC50 (Cytochrome P450 2C19): > 100 µM; IC50 (Cytochrome P450 2D6): > 100 µM; IC50 (CYP3A [14]): > 62.2 µM; IC50 (CYP3A [15]): > 100 µM; Activity [1]: Non-Toxic
4 | COc1cc(-c2ccc(C(=O)N[C@@H](CN)c3nc(CO)cs3)[nH]2)ccn1 | > 11 | > 133 | 
5 | NC[C@H](NC(=O)c1ccc(-c2ccc(C(F)(F)F)cn2)[nH]1)c1nc(C(O)CO)cs1 (stereo partly drawn) | 3.8 | > 113 | 
6 | NC[C@@H](NC(=O)c1ccc(-c2ccc(C(F)(F)F)cn2)[nH]1)c1nc(CCCO)cs1 | 2.3 | > 114 | 
7 | Cc1cc(-c2ccc(C(F)(F)F)cn2)[nH]c1C(=O)N[C@H](CN)c1nc(CO)cs1 |  |  | Activity [1]: Non-Toxic
8 | NC[C@H](NC(=O)c1ccc(-c2ccc(Cl)nc2)[nH]1)c1nc(CO)cs1 | > 11 | > 132 | 
9 | NC[C@H](NC(=O)c1ccc(-c2ncc(Cl)cn2)[nH]1)c1nc(CO)cs1 | > 15.8 | > 66 | 
10 | NC[C@@H](NC(=O)c1ccc(-c2ccc(C(F)(F)F)nn2)[nH]1)c1nc(CO)cs1 | > 12 | > 73 | 
11 | NC[C@H](NC(=O)c1ccc(-c2ccc(C(F)(F)F)cn2)[nH]1)c1nccs1 | 1.2 | 93.6 | 
12 | NC[C@@H](NC(=O)c1ccc(-c2ccc(C(F)(F)F)cn2)[nH]1)c1nccs1 | 2 | 89.3 | 
13 | NC[C@@H](NC(=O)c1ccc(-c2ccc(C(F)(F)F)cc2)[nH]1)c1ncc(CO)s1 |  | 42.4 | IC50 [16]: 0.7 µM; IC50 [17]: 0.8 µM
14 | NC[C@@H](NC(=O)c1ccc(-c2ccc(C(F)(F)F)cn2)[nH]1)c1nc(CO)c(CO)s1 | 1.8 | > 113 | 
15 | NC[C@H](NC(=O)c1ccc(-c2ccc(C(F)(F)F)cn2)[nH]1)c1nc(CCCO)cs1 | 0.89 | 81.2 | 
16 | NC[C@H](NC(=O)c1ccc(-c2ccc(C(F)(F)F)nc2)[nH]1)c1nc(CO)cs1 | 11.9 | > 122 | 
17 | CC(CN)(NC(=O)c1ccc(-c2ccc(C(F)(F)F)cn2)[nH]1)c1nc(CO)cs1 (racemic) | 5.1 | > 70.5 | 
18 | Cc1cc(-c2ccc(C(F)(F)F)cn2)[nH]c1C(=O)NC(C)(CN)c1nc(CO)cs1 (racemic) | 2.6 | > 68.3 | 
